Assay results: ChEMBL document CHEMBL1153736, “Application of ring-closing metathesis macrocyclization to the development of Tsg101-binding antagonists” (Bioorg Med Chem Lett, 2010)
pKd: −log10 of the molar value. Numbered stars: 1 amine (or outer) side, 2 acyl side, 3 side chain; on linkers, the order of the positions; unused ones are H or OH. Bridge positions count the residues as written; N and C are the ends. Square brackets hold non-standard residues; d marks the D form. Peptide text beside a SMILES is read from it. * marks the point of attachment. Fluorescein(5-NHCS) = O=C1OC2(c3ccc(O)cc3Oc3cc(O)ccc32)c2cc(NC(=S)*)ccc21; Gly(N-but-3-enyl) = O=C(CN(CCC=[*:3])[*:1])[*:2]; X3 = O=C(CN(CCCCCCC=[*:3])[*:1])[*:2]; N(7-octenyl)Gly = C=CCCCCCCNCC(=O)O; Ava = NCCCCC(=O)O

Molecular target: T1, Tumor susceptibility gene 101 protein (Homo sapiens, UniProt Q99816)
T1 sequence (Q99816 whole entry): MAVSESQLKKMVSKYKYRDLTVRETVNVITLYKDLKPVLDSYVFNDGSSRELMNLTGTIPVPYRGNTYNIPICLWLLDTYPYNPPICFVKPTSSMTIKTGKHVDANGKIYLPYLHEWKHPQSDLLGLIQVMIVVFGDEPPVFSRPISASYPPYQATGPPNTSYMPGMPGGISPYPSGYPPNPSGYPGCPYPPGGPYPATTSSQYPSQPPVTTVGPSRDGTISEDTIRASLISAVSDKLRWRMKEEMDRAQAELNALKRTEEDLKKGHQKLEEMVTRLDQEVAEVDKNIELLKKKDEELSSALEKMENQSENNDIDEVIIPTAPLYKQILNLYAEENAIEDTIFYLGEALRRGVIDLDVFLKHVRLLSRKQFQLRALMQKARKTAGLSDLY
Assay: Binding affinity to ubiquitin E2 variant domain of human Tsg101 by fluorescent anisotropy
Conditions: not given

| pKd | Compound |
| --- | --- |
| < 3.30 | C[C@@H]1NC(=O)[C@H]([C@@H](C)O)NC(=O)[C@@H]2CCCN2C(=O)[C@H](CCC(=O)O)NC(=O)CN(C(=O)CCCCNC(=S)Nc2ccc3c(c2)C2(OC3=O)c3ccc(O)cc3Oc3cc(O)ccc32)CCC/C=C\CN(CC(N)=O)C(=O)[C@H](CCC(=O)O)NC(=O)[C@@H]2CCCN2C(=O)[C@@H]2CCCN2C1=O |
| < 3.30 | C[C@@H]1NC(=O)[C@H]([C@@H](C)O)NC(=O)[C@@H]2CCCN2C(=O)[C@H](CCC(=O)O)NC(=O)CN(C(=O)CCCCNC(=S)Nc2ccc3c(c2)C2(OC3=O)c3ccc(O)cc3Oc3cc(O)ccc32)CCCCC/C=C\CN(CC(N)=O)C(=O)[C@H](CCC(=O)O)NC(=O)[C@@H]2CCCN2C(=O)[C@@H]2CCCN2C1=O |
| 3.97 | C[C@@H]1NC(=O)[C@H]([C@@H](C)O)NC(=O)[C@@H]2CCCN2C(=O)CN(C(=O)[C@@H]2CCCN2C(=O)CCCCNC(=S)Nc2ccc3c(c2)C2(OC3=O)c3ccc(O)cc3Oc3cc(O)ccc32)CCCCC=CCN(CC(N)=O)C(=O)[C@H](CCC(=O)O)NC(=O)[C@@H]2CCCN2C(=O)[C@@H]2CCCN2C1=O |
| < 3.30 | C[C@@H]1NC(=O)[C@H]([C@@H](C)O)NC(=O)[C@@H]2CCCN2C(=O)[C@H](CCC(=O)O)NC(=O)CN(C(=O)CCCCNC(=S)Nc2ccc3c(c2)C2(OC3=O)c3ccc(O)cc3Oc3cc(O)ccc32)CCCC/C=C\CN(CC(N)=O)C(=O)[C@H](CCC(=O)O)NC(=O)[C@@H]2CCCN2C(=O)[C@@H]2CCCN2C1=O |
| 3.97 | C[C@@H]1NC(=O)[C@H]([C@@H](C)O)NC(=O)[C@@H]2CCCN2C(=O)[C@H](CCC(=O)O)NC(=O)CN(C(=O)CCCCNC(=S)Nc2ccc3c(c2)C2(OC3=O)c3ccc(O)cc3Oc3cc(O)ccc32)CCC/C=C\CCCCCCN(CC(N)=O)C(=O)[C@H](CCC(=O)O)NC(=O)[C@@H]2CCCN2C(=O)[C@@H]2CCCN2C1=O |

Tested on: HeLa
Assay: Cellular uptake in human HeLa cells assessed as fluorescence intensity by FACS analysis relative to control
Type: ADME, cell-based
Conditions: in the assay text read “fluorescence microscopy” for “FACS analysis”
Outline: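 Uptake of FITC-tagged peptide-peptoid hybrids was measured by fluorescence microscopy. The value is the average fluorescence intensity of treated cells, quantified from at least 20 cells taken from 4–6 fields, each field holding about 5 cells.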

| Drug uptake [%] | Compound |
| --- | --- |
| 328 | C[C@@H]1NC(=O)[C@H]([C@@H](C)O)NC(=O)[C@@H]2CCCN2C(=O)[C@H](CCC(=O)O)NC(=O)CN(C(=O)CCCCNC(=S)Nc2ccc3c(c2)C2(OC3=O)c3ccc(O)cc3Oc3cc(O)ccc32)CCCCCC/C=C\CCCCCCN(CC(N)=O)C(=O)[C@H](CCC(=O)O)NC(=O)[C@@H]2CCCN2C(=O)[C@@H]2CCCN2C1=O |
| 77 | C[C@@H]1NC(=O)[C@H]([C@@H](C)O)NC(=O)[C@@H]2CCCN2C(=O)CN(C(=O)[C@@H]2CCCN2C(=O)CCCCNC(=S)Nc2ccc3c(c2)C2(OC3=O)c3ccc(O)cc3Oc3cc(O)ccc32)CC/C=C\CCCCCCN(CC(N)=O)C(=O)[C@H](CCC(=O)O)NC(=O)[C@@H]2CCCN2C(=O)[C@@H]2CCCN2C1=O |
| 199 | C[C@@H]1NC(=O)[C@H]([C@@H](C)O)NC(=O)[C@@H]2CCCN2C(=O)CN(C(=O)[C@@H]2CCCN2C(=O)CCCCNC(=S)Nc2ccc3c(c2)C2(OC3=O)c3ccc(O)cc3Oc3cc(O)ccc32)CCCCCC/C=C\CCCCCCN(CC(N)=O)C(=O)[C@H](CCC(=O)O)NC(=O)[C@@H]2CCCN2C(=O)[C@@H]2CCCN2C1=O |
| 98 | C=CCN(CC(N)=O)C(=O)[C@H](CCC(=O)O)NC(=O)[C@@H]1CCCN1C(=O)[C@@H]1CCCN1C(=O)[C@H](C)NC(=O)[C@@H](NC(=O)[C@@H]1CCCN1C(=O)CN(CC=C)C(=O)[C@@H]1CCCN1C(=O)CCCCNC(=S)Nc1ccc2c(c1)C1(OC2=O)c2ccc(O)cc2Oc2cc(O)ccc21)[C@@H](C)O |
| 100 | C[C@@H]1NC(=O)[C@H]([C@@H](C)O)NC(=O)[C@@H]2CCCN2C(=O)[C@H](CCC(=O)O)NC(=O)CN(C(=O)CCCCNC(=S)Nc2ccc3c(c2)C2(OC3=O)c3ccc(O)cc3Oc3cc(O)ccc32)CC/C=C\CCCCCCN(CC(N)=O)C(=O)[C@H](CCC(=O)O)NC(=O)[C@@H]2CCCN2C(=O)[C@@H]2CCCN2C1=O |
| 35 | C=CCCCCCCN(CC(=O)N[C@@H](CCC(=O)O)C(=O)N1CCC[C@H]1C(=O)N[C@H](C(=O)N[C@@H](C)C(=O)N1CCC[C@H]1C(=O)N1CCC[C@H]1C(=O)N[C@@H](CCC(=O)O)C(=O)N(CCCCCCC=C)CC(N)=O)[C@@H](C)O)C(=O)CCCCNC(=S)Nc1ccc2c(c1)C1(OC2=O)c2ccc(O)cc2Oc2cc(O)ccc21 |
| 42 | C=CCCCCCCN(CC(N)=O)C(=O)[C@H](CCC(=O)O)NC(=O)[C@@H]1CCCN1C(=O)[C@@H]1CCCN1C(=O)[C@H](C)NC(=O)[C@@H](NC(=O)[C@@H]1CCCN1C(=O)CN(CCCCCCC=C)C(=O)[C@@H]1CCCN1C(=O)CCCCNC(=S)Nc1ccc2c(c1)C1(OC2=O)c2ccc(O)cc2Oc2cc(O)ccc21)[C@@H](C)O |
| 74 | C=CCN(CC(=O)N[C@@H](CCC(=O)O)C(=O)N1CCC[C@H]1C(=O)N[C@H](C(=O)N[C@@H](C)C(=O)N1CCC[C@H]1C(=O)N1CCC[C@H]1C(=O)N[C@@H](CCC(=O)O)C(=O)N(CC=C)CC(N)=O)[C@@H](C)O)C(=O)CCCCNC(=S)Nc1ccc2c(c1)C1(OC2=O)c2ccc(O)cc2Oc2cc(O)ccc21 (stereo in doubt; 1'-(1,1)) |
| 76 | C[C@@H]1NC(=O)[C@H]([C@@H](C)O)NC(=O)[C@@H]2CCCN2C(=O)CN(C(=O)[C@@H]2CCCN2C(=O)CCCCNC(=S)Nc2ccc3c(c2)C2(OC3=O)c3ccc(O)cc3Oc3cc(O)ccc32)CC/C=C/CCCCCCN(CC(=O)N[C@@H](CCC(=O)O)C(N)=O)C(=O)[C@@H]2CCCN2C(=O)[C@@H]2CCCN2C1=O ({Fluorescein(5-NHCS)-Ava}-P[Gly(N-but-3-enyl)]PTAPP[X3]E-NH2; staple (E) 2-8) |
| 45 | C=CCCCCCCN(CC(=O)N1CCC[C@H]1C(=O)N[C@H](C(=O)N[C@@H](C)C(=O)N1CCC[C@H]1C(=O)N1CCC[C@H]1C(=O)N(CCCCCCC=C)CC(=O)N[C@@H](CCC(=O)O)C(N)=O)[C@@H](C)O)C(=O)[C@@H]1CCCN1C(=O)CCCCNC(=S)Nc1ccc2c(c1)C1(OC2=O)c2ccc(O)cc2Oc2cc(O)ccc21 ({Fluorescein(5-NHCS)-Ava}-P[N(7-octenyl)Gly]PTAPP[N(7-octenyl)Gly]E-NH2) |
| 200 | C[C@@H]1NC(=O)[C@H]([C@@H](C)O)NC(=O)[C@@H]2CCCN2C(=O)CN(C(=O)[C@@H]2CCCN2C(=O)CCCCNC(=S)Nc2ccc3c(c2)C2(OC3=O)c3ccc(O)cc3Oc3cc(O)ccc32)CCCCCC/C=C\CCCCCCN(CC(=O)N[C@@H](CCC(=O)O)C(N)=O)C(=O)[C@@H]2CCCN2C(=O)[C@@H]2CCCN2C1=O ({Fluorescein(5-NHCS)-Ava}-P[X3]PTAPP[X3]E-NH2; staple (Z) 2-8) |
| 100 | C[C@@H]1NC(=O)[C@H]([C@@H](C)O)NC(=O)[C@@H]2CCCN2C(=O)[C@H](CCC(=O)O)NC(=O)CN(C(=O)CCCCNC(=S)Nc2ccc3c(c2)C2(OC3=O)c3ccc(O)cc3Oc3cc(O)ccc32)CC/C=C/CCCCCCN(CC(=O)N[C@@H](CCC(=O)O)C(N)=O)C(=O)[C@@H]2CCCN2C(=O)[C@@H]2CCCN2C1=O ({Fluorescein(5-NHCS)-Ava}-[Gly(N-but-3-enyl)]EPTAPP[X3]E-NH2; staple (E) 1-8) |
| 40 | C=CCCCCCCN(CC(=O)N[C@@H](CCC(=O)O)C(=O)N1CCC[C@H]1C(=O)N[C@H](C(=O)N[C@@H](C)C(=O)N1CCC[C@H]1C(=O)N1CCC[C@H]1C(=O)N(CCCCCCC=C)CC(=O)N[C@@H](CCC(=O)O)C(N)=O)[C@@H](C)O)C(=O)CCCCNC(=S)Nc1ccc2c(c1)C1(OC2=O)c2ccc(O)cc2Oc2cc(O)ccc21 ({Fluorescein(5-NHCS)-Ava}-[N(7-octenyl)Gly]EPTAPP[N(7-octenyl)Gly]E-NH2) |
| 74 | H-PEPTAPPEE-OH |
